Assay results: ChEMBL document CHEMBL3124885, “Discovery of 7-tetrahydropyran-2-yl chromans: β-site amyloid precursor protein cleaving enzyme 1 (BACE1) inhibitors that reduce amyloid β-protein (Aβ) in the central nervous system” (J Med Chem, 2014)

Columns and labels:
[1] = Drug uptake in Hartley guinea pig CSF at 100 mg/kg, po measured at 3 hrs; assay type: ADME, organism-based, Cavia porcellus, Cerebrospinal fluid; parameters: dose 100 mg/kg, route oral; conditions: read-out: Drug uptake
How it was run: (§1)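 Male Hartley guinea pigs, oral dosing (CMC/Tween/citrate suspension or PEG/EtOH/H₂O solution), six or eight animals per cohort; CSF drug concentration (nM) measured at each time point.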

[2] = Drug uptake in Hartley guinea pig CSF at 60 mg/kg, po measured at 12 hrs; assay type: ADME, organism-based, Cavia porcellus, Cerebrospinal fluid; parameters: dose 60 mg/kg, route oral; conditions: read-out: Drug uptake; how it was run: as §1
[3] = Drug uptake in Hartley guinea pig CSF at 60 mg/kg, po measured at 8 hrs; assay type: ADME, organism-based, Cavia porcellus, Cerebrospinal fluid; parameters: dose 60 mg/kg, route oral; conditions: read-out: Drug uptake; how it was run: as §1
[4] = Drug uptake in Hartley guinea pig CSF at 30 mg/kg, po measured at 3 hrs; assay type: ADME, organism-based, Cavia porcellus, Cerebrospinal fluid; parameters: dose 30 mg/kg, route oral; conditions: read-out: Drug uptake; how it was run: as §1
[5] = Ratio of unbound drug level in brain to plasma in Hartley guinea pig at 60 mg/kg, po measured at 12 hrs; assay type: ADME, organism-based, Cavia porcellus; parameters: dose 60 mg/kg, route oral; conditions: brain and plasma (unbound), read-out: K(p,uu,brain)
How it was run: (§2)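 Male Hartley guinea pigs given single oral doses of 30, 60 or 100 mg/kg in 1% CMC/0.5% Tween/5 mM citrate in H₂O, 6–8 animals per cohort. Plasma, brain and CSF sampled at 1–12 h; free brain to free plasma ratio computed.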

[6] = Fraction unbound in Hartley guinea pig brain at 60 mg/kg, po measured at 5 hrs; assay type: ADME, organism-based, Cavia porcellus; parameters: dose 60 mg/kg, route oral; conditions: in vivo
[7] = Unbound plasma concentration in Hartley guinea pig at 30 mg/kg, po measured at 3 hrs; assay type: ADME, organism-based, Cavia porcellus; parameters: dose 30 mg/kg, route oral; conditions: in vivo
How it was run: (§3)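 Male Hartley guinea pigs were dosed orally at 30, 60 or 100 mg/kg, with six or eight animals per cohort. The vehicle was either a suspension in 1% CMC/0.5% Tween/5 mM citrate in H₂O or a 40/10/50 PEG/EtOH/H₂O solution, depending on compound. Unbound plasma concentration was sampled at 1–12 h post-dose alongside brain, CSF and CSF Aβ₁₋₄₀.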

[8] = Drug uptake in cynomolgus monkey CSF at 0.5 mg/kg, iv and 100 mg/kg, po measured at 4 hrs; assay type: ADME, organism-based, Macaca fascicularis, Cerebrospinal fluid; conditions: read-out: Drug uptake
How it was run: (§4)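 Female cynomolgus monkeys, 3 per dosing route; iv formulation PEG400/EtOH/water (40/10/50) solution; oral suspension in 1% CMC, 0.5% Tween 80, 5 mM citrate buffer; CSF concentration measured.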

[9] = Drug uptake in cynomolgus monkey CSF at 0.5 mg/kg, iv and 100 mg/kg, po measured at 2 hrs; assay type: ADME, organism-based, Macaca fascicularis, Cerebrospinal fluid; conditions: read-out: Drug uptake; how it was run: as §4
Plasma [10] = assay: Unbound plasma concentration in cynomolgus monkey at 0.5 mg/kg, iv and 100 mg/kg, po measured at 2 hrs; assay type: ADME, organism-based, Macaca fascicularis; conditions: in vivo
How it was run: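 Female cynomolgus monkeys, three per dosing route, received 0.5 mg/kg iv and 100 mg/kg po. Unbound plasma concentration was reported at 2 h and 4 h post-dose.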

Cynomolgus monkey = assay: Hepatic clearance in cynomolgus monkey at 0.5 mg/kg, iv; assay type: ADME, organism-based, Macaca fascicularis, Liver; parameters: dose 0.5 mg/kg, route intravenous; conditions: in vivo
[11] = Drug uptake in Hartley guinea pig CSF at 60 mg/kg, po measured at 3 hrs; assay type: ADME, organism-based, Cavia porcellus, Cerebrospinal fluid; parameters: dose 60 mg/kg, route oral; conditions: read-out: Drug uptake; how it was run: as §1
[12] = Drug uptake in Hartley guinea pig CSF at 60 mg/kg, po measured at 1 hr; assay type: ADME, organism-based, Cavia porcellus, Cerebrospinal fluid; parameters: dose 60 mg/kg, route oral; conditions: read-out: Drug uptake; how it was run: as §1
[13] = Ratio of unbound drug level in brain to plasma in Hartley guinea pig at 60 mg/kg, po measured at 1 hr; assay type: ADME, organism-based, Cavia porcellus; parameters: dose 60 mg/kg, route oral; conditions: brain and plasma (unbound), read-out: K(p,uu,brain); how it was run: as §2
[14] = Fraction unbound in Hartley guinea pig brain at 60 mg/kg, po measured at 1 hr; assay type: ADME, organism-based, Cavia porcellus; parameters: dose 60 mg/kg, route oral; conditions: in vivo
[15] = Fraction unbound in Hartley guinea pig brain at 60 mg/kg, po measured at 3 hrs; assay type: ADME, organism-based, Cavia porcellus; parameters: dose 60 mg/kg, route oral; conditions: in vivo
[16] = Clearance in Hartley guinea pig liver microsomes at 1 uM after 20 mins by LC-MS/MS analysis in presence of NADPH; assay type: ADME, Cavia porcellus, Microsome; conditions: read-out: CLH
[17] = Intrinsic clearance in Hartley guinea pig hepatocytes at 2 uM after 60 to 120 mins; assay type: ADME, cell-based, Cavia porcellus, Hepatocyte; conditions: read-out: CLH
[18] = Cmax in cynomolgus monkey CSF at 100 mg/kg, po measured at 2 hrs; assay type: ADME, organism-based, Macaca fascicularis, Cerebrospinal fluid; parameters: dose 100 mg/kg, route oral
[19] = Drug uptake in Sprague-Dawley rat CSF at 60 mg/kg, po measured at 8 hrs; assay type: ADME, organism-based, Cerebrospinal fluid; parameters: dose 60 mg/kg, route oral; conditions: read-out: Drug uptake
How it was run: (§5)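 Male Sprague−Dawley rats dosed orally at 60 mg/kg in 1% CMC/0.5% Tween/5 mM citrate in H₂O; CSF compound concentration (nM) at 1–12 h.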

[20] = Drug uptake in Sprague-Dawley rat CSF at 60 mg/kg, po measured at 5 hrs; assay type: ADME, organism-based, Cerebrospinal fluid; parameters: dose 60 mg/kg, route oral; conditions: read-out: Drug uptake; how it was run: as §5
[21] = Ratio of unbound drug level in brain to plasma in Sprague-Dawley rat at 60 mg/kg, po measured at 5 hrs; assay type: ADME, organism-based; parameters: dose 60 mg/kg, route oral; conditions: brain and plasma (unbound), read-out: K(p,uu,brain)
How it was run: (§6)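 Male Sprague–Dawley rats dosed 60 mg/kg po in 1% CMC/0.5% Tween/5 mM citrate in H₂O; plasma, brain and CSF taken at 1, 3, 5, 8 and 12 h; unbound plasma and brain levels and their ratio determined.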

Brain [22] = assay: Fraction unbound in Sprague-Dawley rat brain at 60 mg/kg, po measured at 8 hrs; assay type: ADME, organism-based; parameters: dose 60 mg/kg, route oral; conditions: in vivo; how it was run: as §6
Brain [23] = assay: Fraction unbound in Sprague-Dawley rat brain at 60 mg/kg, po measured at 5 hrs; assay type: ADME, organism-based; parameters: dose 60 mg/kg, route oral; conditions: in vivo; how it was run: as §6
Plasma [24] = assay: Unbound plasma concentration in Sprague-Dawley rat at 60 mg/kg, po measured at 12 hrs; assay type: ADME, organism-based; parameters: dose 60 mg/kg, route oral; conditions: in vivo
How it was run: (§7)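 Male Sprague-Dawley rats were given a single 60 mg/kg oral dose in 1% CMC/0.5% Tween/5 mM citrate in H₂O. Free plasma concentration was determined at 1, 3, 5, 8 and 12 h. Brain, CSF and CSF Aβ₁₋₄₀ were sampled at the same times.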

Plasma [25] = assay: Unbound plasma concentration in Sprague-Dawley rat at 60 mg/kg, po measured at 8 hrs; assay type: ADME, organism-based; parameters: dose 60 mg/kg, route oral; conditions: in vivo; how it was run: as §7
Plasma [26] = assay: Unbound plasma concentration in Sprague-Dawley rat at 60 mg/kg, po measured at 3 hrs; assay type: ADME, organism-based; parameters: dose 60 mg/kg, route oral; conditions: in vivo; how it was run: as §7
Rattus norvegicus = assay: Hepatic clearance in Sprague-Dawley rat at 3 mg/kg, iv; assay type: ADME, organism-based, Liver; parameters: dose 3 mg/kg, route intravenous; conditions: in vivo
How it was run: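 Male Sprague–Dawley rats, 3 per cohort, iv 3 mg/kg in 30% captisol/5 mM citrate in saline; po 60 mg/kg in 1% CMC/0.5% Tween/5 mM citrate in H₂O.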

[27] = Intrinsic clearance in Sprague-Dawley rat hepatocytes at 2 uM after 60 to 120 mins; assay type: ADME, cell-based, Hepatocyte; conditions: read-out: CLH
[28] = Dissociation constant, pKa of the compound by parallel capillary electrophoresis method; assay type: physicochemical
How it was run: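 pKa determined by a 24-point parallel capillary electrophoresis method, quantitation by UV absorbance at 229 nm.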

Brain [29] = assay: Fraction unbound in CD-1 mouse brain at 10 mg/kg, po measured at 4 hrs; assay type: ADME, organism-based; parameters: dose 10 mg/kg, route oral; conditions: in vivo
How it was run: (§8)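 Male CD-1 mice, 3 per cohort, dosed 10 mg/kg orally; brains harvested at 1 and 4 h.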

Brain [30] = assay: Fraction unbound in CD-1 mouse brain at 10 mg/kg, po measured at 1 hr; assay type: ADME, organism-based; parameters: dose 10 mg/kg, route oral; conditions: in vivo; how it was run: as §8
Plasma [31] = assay: Unbound plasma concentration in CD-1 mouse at 3 mg/kg, iv and 10 mg/kg, po measured at 1 hr; assay type: ADME, organism-based; conditions: in vivo
How it was run: (§9)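 Male CD-1 mice, 3 per cohort, dosed 3 mg/kg iv and 10 mg/kg po; plasma drawn at 1 and 4 h, brains harvested from oral groups only. Formulations varied by compound: 40% PEG 400/10% EtOH/50% H₂O; 30% captisol in H₂O; iv 50 mM citrate in saline (pH 4); po 1% CMC/0.5% Tween/5 mM citrate in H₂O.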

Mus musculus = assay: Hepatic clearance in CD-1 mouse at 3 mg/kg, iv; assay type: ADME, organism-based, Liver; parameters: dose 3 mg/kg, route intravenous; conditions: in vivo; how it was run: as §9
[32] = Unbound plasma concentration in Hartley guinea pig at 60 mg/kg, po measured at 3 hrs; assay type: ADME, organism-based, Cavia porcellus; parameters: dose 60 mg/kg, route oral; conditions: in vivo; how it was run: as §3

With `CN1C(=O)[C@]2(N=C1N)c1cc(-c3cccnc3F)ccc1O[C@H]1CCOC[C@@H]12` the concentration at 3 h [1] was 56 nM, the concentration at 12 h [2] was 2.6 nM and the concentration at 8 h [3] was 1.6 nM. The concentration at 3 h [4] was 9.9 nM, the Kp uu at 12 h [5] was > 3.7 and the “Drug uptake(free)” value [6] was 12 nM. For the same compound, the “Cp(f)” value [7] was 5.8 nM, the concentration at 4 h [8] was 84 nM and the concentration at 2 h [9] was 110 nM. For the same compound, the “Cp(f)” value (Plasma [10]) was 3200 nM, the CLH (Cynomolgus monkey) was 22 mL/min/kg and the concentration at 3 h [11] was 23 nM. The concentration at 1 h [12] was 69 nM, the Kp uu at 1 h [13] was 0.14 and the “Drug uptake(free)” value [14] was 19 nM. The “Drug uptake(free)” value [15] was 34 nM, the CLint scaled at 1 µM [16] was 17 mL/min/kg and the CLint scaled at 2 µM [17] was 9.7 mL/min/kg. For the same compound, the Cmax [18] was 120 nM, the concentration at 8 h [19] was 130 nM and the concentration at 5 h [20] was 200 nM. For the same compound, the Kp uu at 5 h [21] was 0.029, the “Drug uptake(free)” value (Brain [22]) was 84 nM and the “Drug uptake(free)” value (Brain [23]) was 79 nM. For the same compound, the “Cp(f)” value (Plasma [24]) was 960 nM, the “Cp(f)” value (Plasma [25]) was 1700 nM and the “Cp(f)” value (Plasma [26]) was 2200 nM. For the same compound, the CLH (Rattus norvegicus) was 30 mL/min/kg, the CLint scaled at 2 µM [27] was 35 mL/min/kg and the pKa [28] was 5.8. The “Drug uptake(free)” value (Brain [29]) was 15 nM, the “Drug uptake(free)” value (Brain [30]) was 24 nM and the “Cp(f)” value (Plasma [31]) was 300 nM. The CLH (Mus musculus) was 41 mL/min/kg and the “Cp(f)” value [32] was 23 nM.
